Measured values reported in ChEMBL document CHEMBL1649334, “Trypanocidal activity of aziridinyl nitrobenzamide prodrugs” (Antimicrob Agents Chemother, 2010).
The source made the active and inactive calls. The calls are words filed in the database; no cut-off is given here.

Key:
Trypanosoma brucei [1] = assay: Antitrypanosomal activity against Trypanosoma brucei BSF overexpressing NTR gene assessed as growth inhibition after 3 days by Alamar blue assay; assay type: functional, organism-based; conditions: 72 h
Method in brief: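 Bloodstream-form 2T1 parasites overexpressing TbNTR, kept in hygromycin, seeded at 1×10^3 ml⁻¹ in modified Iscove's medium with graded compound. Tetracycline 1 μg ml⁻¹ added for induction where appropriate. 3 days at 37°C, 5% CO2, then Alamar Blue for 16 h; fluorescence at ex 530/em 585 nm. IC50 calculated; means of 4 experiments ± SD.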

Trypanosoma cruzi = assay: Antitrypanosomal activity against Trypanosoma cruzi clone Cl-Brener infected in african green monkey Vero cells assessed as growth inhibition after 3 days by luciferase reporter gene assay; assay type: functional, organism-based; conditions: 72 h
Method in brief: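 Vero cells seeded at 1.5×10^4 ml⁻¹, allowed to adhere 6 h, then infected overnight with 10,000 luciferase-expressing Cl-Brener trypomastigotes per well. After two washes to remove free parasites, drug-containing medium was added for 3 days at 37°C, 5% CO2. Cells were lysed and luciferase light output read; IC50 calculated.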

V79 = assay: Cytotoxicity against chinese hamster V79 cells after 6 days by Alamar blue assay; assay type: cell-based; conditions: Cricetulus griseus, V79, 144 h
Trypanosoma brucei [2] = assay: Activity of Trypanosoma brucei NTR expressed in Escherichia coli assessed as enzyme-mediated compound reduction by reverse phase HPLC
Method in brief: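 Recombinant His-tagged TbNTR purified from E. coli (Ni-NTA). Substrate 100 μM with 200 μM NADH, 3 mM glucose, 1 U glucose dehydrogenase in 50 mM NaH2PO4 pH 7.5 at 37°C; started with 50 μg enzyme. Aliquots at 20–600 s quenched in ice-cold methanol. Substrate loss followed by reversed-phase HPLC (4–56% acetonitrile, 254/340/450 nm), quantified against a nifurtimox standard.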

Vero = assay: Cytotoxicity against african green monkey Vero cells after 6 days by Alamar blue assay; assay type: cell-based; conditions: Chlorocebus sabaeus, 144 h
Method in brief: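 Vero cells seeded at 1×10^4 ml⁻¹ in RPMI 1640 with 10% FCS containing graded compound (up to 250 μM). 6 days at 37°C, 5% CO2, then Alamar Blue for 8 h; fluorescence read and IC50 derived.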

NC(=O)c1cc([N+](=O)[O-])cc([N+](=O)[O-])c1N1CC1
IC50 (Trypanosoma brucei [1]): > 10 µM
IC50 (Trypanosoma cruzi): > 10 µM

COC(=O)CCNC(=O)c1cc(N2CC2)c([N+](=O)[O-])cc1[N+](=O)[O-]
IC50 (Trypanosoma brucei [1]): 1.45 µM
IC50 (Trypanosoma cruzi): 0.69 µM
IC50 (V79): 634 µM
Activity (Trypanosoma brucei [2]): Active
IC50 (Vero): > 250 µM

CS(=O)(=O)c1cc([N+](=O)[O-])c(N2CC2)cc1C(N)=O
IC50 (Trypanosoma brucei [1]): > 10 µM
IC50 (Trypanosoma cruzi): > 10 µM

O=C(NCCN1CCOCC1)c1cc(N2CC2)c([N+](=O)[O-])cc1[N+](=O)[O-]
IC50 (Trypanosoma brucei [1]): 0.89 µM
IC50 (Trypanosoma cruzi): 1.59 µM
IC50 (V79): 624 µM
Activity (Trypanosoma brucei [2]): Active
IC50 (Vero): > 250 µM

NC(=O)c1ccc([N+](=O)[O-])c(N2CC2)c1
IC50 (Trypanosoma brucei [1]): > 10 µM
IC50 (Trypanosoma cruzi): > 10 µM

O=C(NCCN1CCOCC1)c1cc([N+](=O)[O-])cc([N+](=O)[O-])c1N1CC1
IC50 (Trypanosoma brucei [1]): > 10 µM
IC50 (Trypanosoma cruzi): > 10 µM

NC(=O)c1cc(N2CC2)c([N+](=O)[O-])cc1[N+](=O)[O-] [TRETAZICAR]
IC50 (Trypanosoma cruzi): 0.57 µM
IC50 (V79): 543 µM
Activity (Trypanosoma brucei [2]): Active
IC50 (Vero): > 250 µM

CC1CS(=O)(=O)CCN1/N=C/c1ccc([N+](=O)[O-])o1 (centres undefined) [NIFURTIMOX]
IC50 (Trypanosoma cruzi): 0.24 µM
IC50 (V79): 35 µM
IC50 (Vero): 64.1 µM

CS(=O)(=O)c1cc([N+](=O)[O-])c(N2CC2)cc1NCC(O)CO (centres undefined)
IC50 (Trypanosoma brucei [1]): > 10 µM
IC50 (Trypanosoma cruzi): > 10 µM

O=[N+]([O-])c1cc(NCC(O)CO)c(N2CC2)c([N+](=O)[O-])c1 (centres undefined)
IC50 (Trypanosoma brucei [1]): > 6.4 µM
IC50 (Trypanosoma cruzi): > 10 µM
